In article PMC4871731 (Nature chemical biology, 2016):
Blank lines part the entries; values can stand above or below the molecule they belong to. Peptide text beside a SMILES is read from it. * marks the point of attachment. Cbz = O=C(OCc1ccccc1)*

How the values were obtained:
[1] = target: T1, human CLRN1^N48K (Homo sapiens, UniProt P58418, N48K); experiment: Effect of HSP90 inhibition on CLRN1N48K expression; type: cell-based; conditions: D6 cells, 17-AAG 20 µM applied alone
T1 sequence (P58418 1-232 N48K): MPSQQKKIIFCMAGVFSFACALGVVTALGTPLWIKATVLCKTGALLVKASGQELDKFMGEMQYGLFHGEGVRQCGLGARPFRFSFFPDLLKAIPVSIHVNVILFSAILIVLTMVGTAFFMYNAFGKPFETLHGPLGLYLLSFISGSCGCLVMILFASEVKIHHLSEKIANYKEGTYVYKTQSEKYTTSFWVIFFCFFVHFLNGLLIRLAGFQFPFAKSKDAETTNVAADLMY
Method in brief: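 D6 cells were treated for 24 h with 20 µM 17-AAG, test compound (2.90 µM), 50 nM bortezomib, or DMSO vehicle. In one arm, cells were pre-incubated 6 h with 17-AAG before test compound was added for 24 h. Cells were then harvested for CLRN1N48K immunoblotting.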

[2] = system: CLRN1 mRNA; experiment: Reverse transcription and quantitative PCR in D6 cells; type: cell-based, human; conditions: 24 h, O03 16.8 µM, bortezomib 50 nM
Method in brief: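 D6 cells at 70% confluency were treated in triplicate for 24 h with 50 nM bortezomib, 16.8 µM test compound, or 0.25% DMSO. Total RNA was isolated with TRIzol. 5 µg RNA was DNase I-treated and reverse-transcribed with M-MLV using a mix of dT12, dT15 and dT18 primers (10 µM each), followed by quantitative PCR.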

[3] = system: human CLRN1^N48K-Venus; experiment: Dual color; type: cell-based; conditions: 16.8 µM test compound or 50 nM bortezomib, 24 h, vs no treatment
Method in brief: (§1)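 Cell line stably co-expressing CLRN1N48K-Venus-1D4 and DsRed-Express-DR, grown to 70% confluency. Treatment was 16.8 µM test compound in triplicate for 24 h, with 50 nM bortezomib as positive and DMSO as negative control. Cells were fixed in 4% formaldehyde, washed with PBS and imaged by inverted fluorescence microscopy. Venus and DsRed intensities were quantified in 15 equal-sized cell-containing regions per well, three wells per treatment.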

[4] = system: DsRed-Express-DR (reporter for proteasome-mediated protein degradation); experiment: Dual color; type: cell-based; conditions: 16.8 µM test compound or 50 nM bortezomib, 24 h, vs no treatment
Method in brief: as §1

[5] = target: T1, human CLRN1^N48K; experiment: Immunoblotting of CLRN1N48K in D6 cells; type: cell-based; conditions: 24 h, O03 16.8 µM, B03 16.8 and 1.68 µM, bortezomib 50 nM
Method in brief: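 D6 cells at 70% confluency were treated for 24 h with bortezomib (50 nM) or test compounds at 16.8 µM (one also at 1.68 µM), with DMSO at 0.25% (v/v) final. Lysates were then immunoblotted for CLRN1N48K.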

[6] = target: T1, human CLRN1^N48K; experiment: Automated HTS, D6 cell-based immunofluorescence assay; conditions: D6 cell line, 25 nM
Method in brief: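 Primary screen of about 50,000 library compounds. Cells were fixed in 4% formaldehyde for 20 min, washed with PBST and stained with anti-HA for 90 min at room temperature. Fluorescence intensity per cell area came from six images per well and was normalised per plate to bortezomib and untreated controls to give percent activity.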

[7] = target: T1, human CLRN1^N48K; experiment: Combined treatment with cycloheximide and washout; type: cell-based; conditions: for levels of CLRN1^N48K after 6 h treatment (T0): D6 cells, vs DMSO, bortezomib 50 nM, MG132 50 µM, O03 16.8 µM
Method in brief: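 D6 cells at 70% confluency were treated 6 h with bortezomib (50 nM), MG132 (50 µM) or test compound (16.8 µM); […]. Cells were then cultured 6 h more in 100 µM cycloheximide with or without the same agent. In the washout arm, compound-pretreated cells were washed and held 6 h in cycloheximide without compound. Read-out was CLRN1N48K by immunoblot.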

amount of CLRN1^N48K [1]: did not alter the amount of CLRN1^N48K
SMILES: C=CCNC1=C2C[C@@H](C)C[C@H](OC)[C@H](O)[C@@H](C)/C=C(\C)[C@H](OC(N)=O)[C@@H](OC)/C=C\C=C(/C)C(=O)NC(=CC1=O)C2=O [17-AAG, 17-N-allylamino-17-demethoxygeldanamycin]

CLRN1^N48K level by immunoblotting [5]: increased dramatically
amount of CLRN1^N48K [6]: increased amount
levels of CLRN1^N48K after 6 h treatment (T0) [7]: increased levels of CLRN1^N48K
SMILES: CC(C)C[C@H](NC(=O)[C@H](Cc1ccccc1)NC(=O)c1cnccn1)B(O)O [bortezomib]
CLRN1^N48K mRNA level [2]: not affected
Venus fluorescence [3]: increased both Venus and DsRed
DsRed fluorescence [4]: increased both Venus and DsRed
stability of CLRN1^N48K after washout ([7]; 6 h compound, washout, then 6 h with cycloheximide without compound): effective in stabilizing and protecting CLRN1^N48K from degradation

SMILES: C[C@@H]1C[C@@H]([C@H](O)CC2CC(=O)NC(=O)C2)C(=O)[C@@H](C)C1 [cycloheximide]
synthesis of CLRN1^N48K ([7]; 100 µM cycloheximide): confirmed to inhibit the synthesis of CLRN1^N48K

levels of CLRN1^N48K after 6 h treatment (T0) [7]: increased levels of CLRN1^N48K
SMILES: CC(C)C[C@@H](C=O)NC(=O)[C@H](CC(C)C)NC(=O)[C@H](CC(C)C)NC(=O)OCc1ccccc1 [MG132] (Cbz-Leu-Leu-Leu-aldehyde)
